A selection: hits, their analogues and other compounds. The true share with any hit is near 29%.
CYP2C9 inh – blockers of cytochrome P450 2C9 activity – biochemical, luminescence, ADME assay, primary screen; actives 20% (n = 96,000); P11712; CYP2C9 Supersomes, luciferin-H conversion; AID 777, 2007; inhibition, % at 5 µM;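 active means blocking of liver enzyme CYP2C9 beyond about 50% at 5 µM, limit read from the data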
tolC growth inh – growth inhibitors of E. coli tolC mutant, primary screen, strain BW25113 ΔtolC::kan, 384-well; OD615; growth inhibition, % at 10 µM (by protocol); actives 2.2% (n = 65,000);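 active means growth inhibition at or above a cutoff equal to the mean over every tested compound plus 3 SD, cut at about 60% in these data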;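 further: growth measured after 20 h incubation at 37 °C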
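Material: E. coli BW25113 ΔtolC::kan, tolC deletion mutant strain. Measure: percent growth inhibition. Schedule: 37 °C, 20 h exposure. Doses: single-point testing at 10 µM. Signal: A615 absorbance measurement. Buffer or medium: kanamycin-containing LB broth (50 µg/mL).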
Ecoli WT expand – growth inhibitors of wild-type E. coli, primary screen, strain BW25113, expanded library, OD600 | growth inhibition, % at 100 µM | OD600 absorbance | actives 0.15% (n = 98,000) | AID 710, 2007;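 active means growth inhibition above about 50% at one test dose, limit read from the data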;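 further: growth measured after 20 h incubation at 37 °C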
CYP2C9 activ – human CYP2C9 activators, primary screen, biochemical, luminescence | AID 1024, 2008 | activation factor at 5 µM | recombinant CYP2C9, luciferin-H conversion; active compounds read high; factor 1 = untreated enzyme, 0 = blocked | actives 1.4% (n = 96,000) | Cytochrome P450 2C9 (Homo sapiens), P11712;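 active means activation factor of 2 or more for CYP2C9 at a 5 µM dose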;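 further: 0 = sulfaphenazole-blocked wells and 1 = vehicle-only wells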
CYP2C19 inhib – blockers of cytochrome P450 2C19 activity – biochemical, luminescence, ADME assay, primary screen | inhibition, % at 5 µM | AID 778, 2007 | P33261 | actives 21% (n = 96,000) | CYP2C19 Supersomes, luciferin-H EGE luminescence, 30 min;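 active means CYP2C19 inhibition above a set limit at 5 µM in the primary screen, cut at about 50% in these data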;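 further: plate controls were negative control wells for no effect and 2.5 mM tranylcypromine positive control for full effect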
Target sequence (P33261 whole entry, looked up): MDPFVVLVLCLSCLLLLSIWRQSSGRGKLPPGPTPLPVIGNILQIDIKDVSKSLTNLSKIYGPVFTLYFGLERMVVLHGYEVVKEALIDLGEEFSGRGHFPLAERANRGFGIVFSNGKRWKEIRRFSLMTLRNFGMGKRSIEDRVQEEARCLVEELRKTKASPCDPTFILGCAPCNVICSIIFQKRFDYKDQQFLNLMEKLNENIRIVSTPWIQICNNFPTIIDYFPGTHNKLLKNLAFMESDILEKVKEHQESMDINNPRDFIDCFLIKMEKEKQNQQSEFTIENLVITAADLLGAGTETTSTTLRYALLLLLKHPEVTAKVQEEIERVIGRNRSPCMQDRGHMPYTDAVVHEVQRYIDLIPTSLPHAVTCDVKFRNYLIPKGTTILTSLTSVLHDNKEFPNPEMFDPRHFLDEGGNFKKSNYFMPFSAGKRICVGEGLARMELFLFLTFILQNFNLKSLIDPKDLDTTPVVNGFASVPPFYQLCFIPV
CYP2C19 activ – human CYP2C19 activators, primary screen, biochemical, luminescence; Cytochrome P450 2C19 (Homo sapiens), P33261; activation factor at 5 µM; 96,000 tested, under 10 active; recombinant CYP2C19, luciferin-H EGE luminescence; active compounds read high; 0 = fully inhibited enzyme, 1 = untreated enzyme;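 active means activation factor of at least 2 at 5 µM in the primary screen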;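 further: 0 = wells with 2.5 mM tranylcypromine and 1 = vehicle-only wells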
The depositor's hits bear a star; . = no result given.

SMILES | CYP2C9 inh | tolC growth inh | Ecoli WT expand | CYP2C9 activ | CYP2C19 inhib | CYP2C19 activ
O=C(CN1CCN(c2ncccn2)CC1)N(Cc1ccccc1)c1ccc(F)cc1 | 50* | 17 | 12 | 0.5 | 61* | 0.4
CC1(C)Cc2c(sc3nc(SCC#N)n(C4CCCCC4)c(=O)c23)CO1 | . | 7 | . | . | . | .
CCCCCCCC(=O)N/N=C/c1ccc(Br)cc1 | 18 | . | 7 | 0.8 | 75* | 0.2
N#CCC(=N)N1CCN(c2ccc(Cl)cc2)CC1 | 18 | . | 3 | 0.8 | 14 | 0.9
Cc1ccc(-c2ccc(=O)n(CC(=O)Nc3cccc(C(=O)N4CCN(C)CC4)c3)n2)cc1 | 2 | -8 | -8 | 1 | 9 | 0.9
O=C(CNC(=O)Cn1ccc2ccccc2c1=O)NCCCN1CCN(c2cccc(Cl)c2)CC1 | 10 | 2 | 8 | 0.9 | 10 | 0.9
O=C(Nc1ccc(C(F)(F)F)cc1)C1CCCN1S(=O)(=O)c1cccc2cccnc12 (stereo not given) | 57* | 76* | -8 | 0.4 | 29 | 0.7
CC(C)(C)c1ccc(/C([O-])=C(/C(=S)NCc2ccco2)[n+]2ccccc2)cc1 | 26 | . | 1 | 0.7 | 2 | 1
COc1ccccc1N1CCN(Cc2ccco2)CC1 | 6 | -8 | -3 | 0.9 | 21 | 0.8
COc1ccc(NC(=O)Cc2nn(C)c(=O)c3ccccc23)c2ncccc12 | 11 | 0 | . | 0.9 | 4 | 1
COCCNC(=O)c1ccccc1NC(=O)CN(c1ccc2c(c1)OCO2)S(C)(=O)=O | 92* | 5 | 4 | 0.1 | 86* | 0.1
O=C(CC1(O)C(=O)Nc2ccccc21)c1cccnc1 (stereo not given) | 0 | -7 | 2 | 1 | 0 | 1
Cc1c(Cl)c(C(F)(F)F)nn1CC(=O)N1CCSCC1 | . | 10 | 5 | . | . | .
O=C(COC(=O)CCNS(=O)(=O)c1ccc2c(c1)OCCO2)NC1CCCc2ccccc21 (stereo not given) | -18 | 1 | -4 | 1.2 | 62* | 0.4
Cc1ccc(NC(=O)C2C3/C=C\CCCCC32)cc1C (stereo not given) | 0 | . | -5 | 1 | 44 | 0.6
O=C(Nc1ccccc1F)c1ccc(-n2cncn2)nc1 | 69* | . | -2 | 0.3 | 97* | 0
Cc1cc(C)n(-c2ccc3cccc(NS(C)(=O)=O)c3n2)n1 | 8 | 8 | -6 | 0.9 | -1 | 1
Cc1nn(Cc2ccc(Cl)cc2)c(=O)n1N(C)c1ncc(C(F)(F)F)cc1Cl | 50 | . | -1 | 0.5 | 73* | 0.3
CCOc1ccc(C)cc1S(=O)(=O)NC1CCCCC1 | 14 | 7 | 11 | 0.9 | 21 | 0.8
COc1ccc(NC(=O)c2cc3c(s2)CCC3)cc1S(=O)(=O)N1CCOCC1 | 19 | . | -7 | 0.8 | 3 | 1
CCOC(=O)N1CCC(N2Cc3cccc(C(=O)Nc4ccc(F)cc4)c3C2=O)CC1 | 90* | . | -6 | 0.1 | 44 | 0.6
Cn1c(Cn2c(=O)sc3ccccc32)nnc1SCC(=O)Nc1ccc(Cl)cc1 | . | -4 | 3 | . | . | .
COC(=O)c1ccc(-c2nc3cc(Cl)c(N)cc3s2)cc1 | 11 | . | -1 | 0.9 | 60* | 0.4
NCCCCCc1nnc(SCC(=O)Nc2cccc(Cl)c2)o1 | 57* | -28 | 9 | 0.4 | 48 | 0.5
Clc1ncn(C23CC4CC(CC(C4)C2)C3)n1 | 1 | -1 | 3 | 1 | 14 | 0.9
SMILES | CYP2C9 inh | tolC growth inh | Ecoli WT expand | CYP2C9 activ | CYP2C19 inhib | CYP2C19 activ
Cc1sc(-c2ccccn2)nc1OC(=O)c1cccc(Cl)c1Cl | 72* | . | 7 | 0.3 | -2 | 1
COc1ccccc1-c1cc(C(=O)Nc2c(F)cc(F)cc2Br)no1 | -9 | -10 | -18 | 1.1 | -3 | 1
CC1=C(C)NC(=S)SC1 | -9 | -12 | -2 | 1.1 | -6 | 1.1
CCOc1cc(S(=O)(=O)Nc2cc(C)cc(C)c2)ccc1Cl | -97 | . | 8 | 2* | 98* | 0
O=C(NCc1cccs1)[C@@H]1CSC2c3ccccc3C(=O)N21 (stereo not given in full) | 72* | -10 | -5 | 0.3 | 75* | 0.2
CC1CCCCN1C(=O)CN1C(=O)CN(C)C(=O)c2ccccc21 (stereo not given) | 13 | -18 | 4 | 0.9 | 17 | 0.8
O=C(CSc1nc(-c2ccco2)cc(C(F)(F)F)n1)NCC1CCCO1 (stereo not given) | 24 | 3 | -3 | 0.8 | 71* | 0.3
CCn1c(SCC(=O)Nc2nc3c(s2)CCCC3)nc2c1c(=O)n(C)c(=O)n2C | -2 | 12 | . | 1 | 15 | 0.9
O=C(CSc1nnc(-c2cccs2)o1)N1CCCCC1 | -7 | -3 | 0 | 1.1 | 6 | 0.9
COC(=O)c1ccc(-c2sc3nc(N4CCOCC4)c4c(c3c2N)CCCC4)o1 | 55* | 4 | -6 | 0.4 | 57* | 0.4
Cc1ccc(C(=O)COC(=O)CCC(=O)NC2CCCCC2)cc1C | 19 | . | 0 | 0.8 | 13 | 0.9
COc1ccccc1-n1c(CNC(=O)COc2ccccc2)n[nH]c1=S | -9 | -13 | 1 | 1.1 | 33 | 0.7
O=C(C1CCC1)N1CCC(c2nc3c(nnn3Cc3c(F)cccc3Cl)c(=O)[nH]2)CC1 | 71* | 7 | 3 | 0.3 | 18 | 0.8
CC(C)(C)c1cnnn1-c1ccc(-c2csc(N)n2)cc1 | 28 | -5 | 5 | 0.7 | 7 | 0.9
COc1ccc(NC(=O)CNS(=O)(=O)c2cccs2)c(OC)c1 | 40 | . | 1 | 0.6 | 57* | 0.4
CCOC(=O)c1cn2cccnc2n1 | 4 | . | -12 | 1 | 10 | 0.9
CCC(Sc1nnnn1-c1ccccc1)C(=O)Nc1nc2ccccc2s1 (stereo not given) | . | 74* | -38 | . | . | .
CC(C)c1nnc(NC(=O)c2sc3ccccc3c2Cl)s1 | 14 | . | 10 | 0.9 | 2 | 1
COC(=O)C1C2C=CC(C3CC23)C1C(=O)OCC(=O)c1ccccc1 (stereo not given) | 57* | . | -14 | 0.4 | 95* | 0
CCc1ccccc1N(CC(=O)N1CCN(c2ccccc2)CC1)S(C)(=O)=O | 0 | 9 | 8 | 1 | 14 | 0.9
CC1Cc2ccccc2N1C(=O)CN(C)S(=O)(=O)c1cccc2cccnc12 (stereo not given) | -88 | . | -1 | 1.9 | 27 | 0.7
COc1ccccc1OCc1nc(Cc2ccc(Cl)cc2)no1 | -33 | 27 | 3 | 1.3 | 94* | 0.1
CNC(=O)c1ccccc1NC(=O)c1ccc(C)c(S(=O)(=O)N2CCCCC2)c1 | 62* | 10 | 1 | 0.4 | 70* | 0.3

Compound activity as filed in PubChem.
